This is an account of results in ChEMBL document CHEMBL1154052, “Design, synthesis and primary activity evaluation of L-arginine derivatives as amino-peptidase N/CD13 inhibitors” (Bioorg Med Chem, 2009).

The nature of assay [1]: Selectivity ratio of IC50 for MMP2 to IC50 for aminopeptidase N in pig kidney microsome.
Assay [2] concerns the target T1, Aminopeptidase N (Sus scrofa, UniProt P15145).
T1 sequence (P15145 whole entry): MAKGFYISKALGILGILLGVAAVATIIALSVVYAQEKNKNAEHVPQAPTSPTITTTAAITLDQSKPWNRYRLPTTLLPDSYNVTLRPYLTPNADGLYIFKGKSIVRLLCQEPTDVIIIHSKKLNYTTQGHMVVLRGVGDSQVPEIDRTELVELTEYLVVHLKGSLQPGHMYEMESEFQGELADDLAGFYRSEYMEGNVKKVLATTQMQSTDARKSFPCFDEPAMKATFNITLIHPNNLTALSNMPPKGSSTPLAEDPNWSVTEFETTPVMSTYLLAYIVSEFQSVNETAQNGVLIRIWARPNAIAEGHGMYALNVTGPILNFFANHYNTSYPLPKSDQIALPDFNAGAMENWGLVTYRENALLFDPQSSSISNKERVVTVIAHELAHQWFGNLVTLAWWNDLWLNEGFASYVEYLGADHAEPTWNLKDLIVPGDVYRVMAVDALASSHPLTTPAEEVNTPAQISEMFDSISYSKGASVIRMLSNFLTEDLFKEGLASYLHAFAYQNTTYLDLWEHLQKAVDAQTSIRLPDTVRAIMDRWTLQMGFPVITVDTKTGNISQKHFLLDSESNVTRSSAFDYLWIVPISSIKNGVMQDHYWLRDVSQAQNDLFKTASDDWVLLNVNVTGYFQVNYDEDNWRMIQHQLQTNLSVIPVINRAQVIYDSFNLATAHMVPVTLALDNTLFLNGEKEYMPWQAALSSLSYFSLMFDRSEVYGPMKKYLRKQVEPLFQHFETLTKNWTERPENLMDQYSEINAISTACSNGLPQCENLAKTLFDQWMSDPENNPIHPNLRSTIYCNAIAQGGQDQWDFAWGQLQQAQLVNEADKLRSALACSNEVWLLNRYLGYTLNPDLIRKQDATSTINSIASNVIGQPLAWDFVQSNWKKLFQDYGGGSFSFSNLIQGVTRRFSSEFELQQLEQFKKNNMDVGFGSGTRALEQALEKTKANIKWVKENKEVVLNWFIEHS
In words: Inhibition of aminopeptidase N in pig kidney microsome by spectrophotometry. It is filed as microsomes. The method, boiled down:
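Porcine kidney microsomal aminopeptidase (4 μg/mL final) preincubated with inhibitor for 30 min at room temperature in 50 mM PBS, pH 7.2. Inhibitor solutions made in assay buffer and adjusted to pH 7.5. Substrate L-Leu-p-nitroanilide. IC50 determined.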

Assay [3] has as its target 72 kDa type IV collagenase (Homo sapiens, UniProt P08253). In words: Inhibition of MMP2. The method in brief: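 MMP-2 (gelatinase A) incubated with substrate and inhibitor in 50 mmol/L sodium borate, pH 8.5, 30 min at 37 °C. 0.03% TNBS then added and incubated a further 20 min. Absorbance read at 450 nm.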

Chain of 72 kDa type IV collagenase (P08253 whole entry): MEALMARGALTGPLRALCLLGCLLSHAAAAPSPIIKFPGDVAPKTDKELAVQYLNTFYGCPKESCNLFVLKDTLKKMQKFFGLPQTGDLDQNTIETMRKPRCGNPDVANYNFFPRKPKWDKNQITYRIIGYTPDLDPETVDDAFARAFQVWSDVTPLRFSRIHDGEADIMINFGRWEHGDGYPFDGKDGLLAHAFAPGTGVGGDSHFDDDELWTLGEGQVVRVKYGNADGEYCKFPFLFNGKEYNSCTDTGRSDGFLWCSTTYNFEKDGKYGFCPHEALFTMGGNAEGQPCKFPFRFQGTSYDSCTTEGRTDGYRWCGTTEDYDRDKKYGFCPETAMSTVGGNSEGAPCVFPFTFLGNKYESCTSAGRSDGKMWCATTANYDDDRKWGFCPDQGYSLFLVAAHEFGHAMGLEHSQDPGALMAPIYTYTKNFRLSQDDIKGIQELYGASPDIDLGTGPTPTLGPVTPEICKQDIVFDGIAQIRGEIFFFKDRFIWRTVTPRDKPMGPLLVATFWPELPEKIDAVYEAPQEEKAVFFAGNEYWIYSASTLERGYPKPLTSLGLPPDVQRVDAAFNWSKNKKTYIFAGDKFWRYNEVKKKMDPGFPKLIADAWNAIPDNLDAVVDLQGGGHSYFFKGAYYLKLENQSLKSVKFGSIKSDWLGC

For `N=C(NCCC[C@H](NC(=O)/C=C/c1ccccc1)C(=O)NO)N[N+](=O)[O-]`, in assay [1], the Ratio IC50 amounted to 0.04. In addition, the IC50 (as a rule, the concentration at which inhibition is half-maximal) in assay [2] worked out at 1010 µM; in assay [3] it was 36.7 µM.
As for `NC(=N[N+](=O)[O-])NCCC[C@H](NC(=O)c1ccccc1Cl)C(=O)NO`, the IC50 in assay [2] is 20.4 µM; in assay [3], 150 µM.
With `N=C(NCCC[C@H](NS(=O)(=O)c1ccccc1)C(=O)NO)N[N+](=O)[O-]`, in assay [1], the Ratio IC50 came to 1.7.
Still for that read-out and setting: the value for `N=C(NCCC[C@H](NC(=O)c1ccccc1Cl)C(=O)NO)N[N+](=O)[O-]` was 7.3.
`N=C(NCCC[C@H](NC(=O)c1ccc(Cl)c(Cl)c1)C(=O)NO)N[N+](=O)[O-]`: in assay [1], the Ratio IC50 is 5.8. The results for the IC50 in assay [2] and in assay [3] were 33.5 µM and 194 µM, respectively.
With `COc1ccc(C(=O)N[C@@H](CCCNC(N)=N[N+](=O)[O-])C(=O)NO)cc1OC`, the IC50 worked out at 26.9 µM in assay [2] and 346 µM in assay [3].
In the same order, the values of `NC(=N[N+](=O)[O-])NCCC[C@H](NS(=O)(=O)c1ccccc1)C(=O)NO` are 60.2 µM and 100 µM.
For the compound `N=C(NCCC[C@H](NC(=O)c1ccc(Cl)cc1)C(=O)NO)N[N+](=O)[O-]`, in assay [1], the Ratio IC50 was 1.1. In addition, the results for the IC50 in assay [2] and in assay [3] were 215 µM and 238 µM, respectively.
Turning to `N=C(NCCC[C@H](NC(=O)c1ccc(Cl)cc1Cl)C(=O)NO)N[N+](=O)[O-]`, the Ratio IC50 in assay [1] was 65.8. The results for the IC50 in assay [2] and in assay [3] were 5.3 µM and 349 µM, respectively.
In the same order, the values of `N=C(NCCC[C@H](NC(=O)c1ccccc1I)C(=O)NO)N[N+](=O)[O-]` are 8, 21.9 µM and 176 µM.
On to `Cc1ccc(S(=O)(=O)N[C@@H](CCCNC(N)=N[N+](=O)[O-])C(=O)NO)cc1`, for which the values for the IC50 in assay [2] and in assay [3] were 109 µM and 28.9 µM, respectively.
As for `Cc1ccccc1C(=O)N[C@@H](CCCNC(=N)N[N+](=O)[O-])C(=O)NO`, the Ratio IC50 in assay [1] is 9.3. In addition, the IC50 in assay [2] was determined as 221 µM; in assay [3], 2070 µM.
`NC(=N[N+](=O)[O-])NCCC[C@H](NC(=O)c1ccc2ccccc2c1)C(=O)NO`: the results for the 50% inhibitory concentration (IC50) in assay [2] and in assay [3] were 14.6 µM and 85.5 µM, respectively.
As to `N=C(NCCC[C@H](NC(=O)c1ccccc1)C(=O)NO)N[N+](=O)[O-]`, the Ratio IC50 in assay [1] stood at 8.6. Further, the IC50 in assay [2] is 80.6 µM; in assay [3], 693 µM.
In the same order, the values of `N=C(NCCC[C@H](NC(=O)c1cccc(Cl)c1)C(=O)NO)N[N+](=O)[O-]` are 0.4, 202 µM and 89.2 µM.
Take `N=C(NCCC[C@H](NC(=O)c1ccc(Br)cc1)C(=O)NO)N[N+](=O)[O-]`: the Ratio IC50 in assay [1] is 1.1.
For `COc1cc(C(=O)N[C@@H](CCCNC(=N)N[N+](=O)[O-])C(=O)NO)cc(OC)c1OC`, the Ratio IC50 in assay [1] turned out to be 0.2.
`NC(=N[N+](=O)[O-])NCCC[C@H](NC(=O)c1ccc(Br)c([N+](=O)[O-])c1)C(=O)NO`: the half-inhibitory concentration (IC50) in assay [2] was 5.1 µM; in assay [3] it was 236 µM.
For the compound `Cc1cccc(C(=O)N[C@@H](CCCNC(=N)N[N+](=O)[O-])C(=O)NO)c1`, in assay [1], the Ratio IC50 was found to be 14.6. Moreover, the results for the IC50 in assay [2] and in assay [3] were 42.8 µM and 623 µM, respectively.
In the case of `COc1ccc(C(=O)N[C@@H](CCCNC(=N)N[N+](=O)[O-])C(=O)NO)cc1`, the Ratio IC50 in assay [1] was 5.4.
Turning to `COc1ccc(C(=O)N[C@@H](CCCNC(N)=N[N+](=O)[O-])C(=O)NO)cc1`, the IC50 was 60.2 µM in assay [2] and 322 µM in assay [3].
With `COc1ccc(C(=O)N[C@@H](CCCNC(=N)N[N+](=O)[O-])C(=O)NO)cc1OC`, in assay [1], the Ratio IC50 came to 12.8.
In the case of `Cc1ccc(S(=O)(=O)N[C@@H](CCCNC(=N)N[N+](=O)[O-])C(=O)NO)cc1`, in assay [1], the Ratio IC50 was found to be 0.3.
With `N=C(NCCC[C@H](NC(=O)c1cccs1)C(=O)NO)N[N+](=O)[O-]`, in assay [1], the Ratio IC50 is 2.6.
`COc1cccc(C(=O)N[C@@H](CCCNC(=N)N[N+](=O)[O-])C(=O)NO)c1`: in assay [1], the Ratio IC50 is 9.1. The IC50 in assay [2] was determined as 16.5 µM; in assay [3], 151 µM.
`N=C(NCCC[C@H](NC(=O)c1ccc2ccccc2c1)C(=O)NO)N[N+](=O)[O-]`: the Ratio IC50 in assay [1] was 5.9.
Turning to `COc1cc(C(=O)N[C@@H](CCCNC(N)=N[N+](=O)[O-])C(=O)NO)cc(OC)c1OC`, the IC50 in assay [2] came out at 271 µM; in assay [3], 41.1 µM.
Consider `COc1ccccc1C(=O)N[C@@H](CCCNC(=N)N[N+](=O)[O-])C(=O)NO`, for which the Ratio IC50 in assay [1] came to 3.2. The figures for the IC50 in assay [2] and in assay [3] were 78.4 µM and 253 µM, respectively.
As for `NC(=N[N+](=O)[O-])NCCC[C@H](NC(=O)Cc1ccccc1)C(=O)NO`, the figures for the IC50 in assay [2] and in assay [3] were 1660 µM and 8.7 µM, respectively.
In the case of `N=C(NCCC[C@H](NC(=O)c1cccc([N+](=O)[O-])c1)C(=O)NO)N[N+](=O)[O-]`, the Ratio IC50 in assay [1] was determined as 2.3. Moreover, the figures for the IC50 in assay [2] and in assay [3] were 43.4 µM and 102 µM, respectively.
`N=C(NCCC[C@H](NC(=O)CCc1ccccc1)C(=O)NO)N[N+](=O)[O-]`: the Ratio IC50 in assay [1] was determined as 4.9. In addition, the IC50 in assay [2] came to 332 µM; in assay [3], 1640 µM.
With `NC(=N[N+](=O)[O-])NCCC[C@H](NC(=O)c1ccc(Br)cc1)C(=O)NO`, the IC50 in assay [2] was 443 µM; in assay [3], 484 µM.
Consider `NC(=N[N+](=O)[O-])NCCC[C@H](NC(=O)c1cccs1)C(=O)NO`, for which the IC50 in assay [2] was 85.7 µM; in assay [3], 226 µM.
Regarding `N=C(NCCC[C@H](NC(=O)c1ccc([N+](=O)[O-])cc1)C(=O)NO)N[N+](=O)[O-]`, the Ratio IC50 in assay [1] is 12.8. Moreover, the IC50 turned out to be 15.9 µM in assay [2] and 204 µM in assay [3].
For `N=C(NCCC[C@H](NC(=O)c1ccc(Br)c([N+](=O)[O-])c1)C(=O)NO)N[N+](=O)[O-]`, the Ratio IC50 in assay [1] amounted to 46.3.
Still for that read-out and setting: the value for `N=C(NCCC[C@H](NC(=O)Cc1ccccc1)C(=O)NO)N[N+](=O)[O-]` was 0.05.
